Experiments:
[1] = In vivo pharmacokinetic parameters; conditions: parent 8b in rat after oral administration of the 8b salt, 20 mg/kg
Outline: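 Rats dosed orally at 20 mg/kg with the test form; parent compound measured in plasma. Parameters derived: Cmax, Tmax, half-life, volume of distribution, AUC0-t and calculated total clearance (ClT).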

[2] = Human liver microsomal incubations; assay type: in vitro ADME
Outline: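 Test compound at 1 µM incubated with human liver microsomes (1 mg/mL) plus NADPH; samples taken at 0, 10, 30 and 60 min; parent compound remaining measured.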

[3] = test system: 3D7 strain of P. falciparum; assay: In vitro antimalarial activity versus 3D7 Plasmodium falciparum; assay type: cell-based; conditions: 3D7, read-out: IC50 (nM) 3D7 ± SD, 3D7 strain of P. falciparum

| Structure (SMILES) | ClT [1] [mL/min/kg] | parent compound present after 60 min incubation ([2]; 1 μM, human liver microsomes 1 mg/mL, NADPH, 60 min) | CLint scaled at 1 µM ([2]; human, liver microsomes) [mL/min/kg] | IC50 [3] [nM] |
| --- | --- | --- | --- | --- |
| Cc1c(-c2ccc(-c3ccc(OC(F)(F)F)cc3)nc2)[nH]c2ccccc2c1=O [8b] | 4.605 | Greater than 60% | 1.78 |  |
| CCOC(=O)c1c(-c2ccc(-c3ccc(OC(F)(F)F)cc3)nc2)[nH]c2ccccc2c1=O [compound 21] |  |  |  | 103 |
| O=c1c(CO)c(-c2ccc(-c3ccc(OC(F)(F)F)cc3)nc2)[nH]c2ccccc12 [compound 22] |  |  |  | 987 |

From article PMC3351724 (Journal of Medicinal Chemistry, 2012)
